This passage reports IC50, ED50 and EC50 results from ChEMBL document CHEMBL1135816, “6-Aryl-1,4-dihydro-benzo[d][1,3]oxazin- 2-ones: a novel class of potent, selective, and orally active nonsteroidal progesterone receptor antagonists” (J Med Chem, 2002).

One assay has as its target T1, Androgen receptor (Homo sapiens, UniProt P10275).
T1 sequence (P10275 whole entry): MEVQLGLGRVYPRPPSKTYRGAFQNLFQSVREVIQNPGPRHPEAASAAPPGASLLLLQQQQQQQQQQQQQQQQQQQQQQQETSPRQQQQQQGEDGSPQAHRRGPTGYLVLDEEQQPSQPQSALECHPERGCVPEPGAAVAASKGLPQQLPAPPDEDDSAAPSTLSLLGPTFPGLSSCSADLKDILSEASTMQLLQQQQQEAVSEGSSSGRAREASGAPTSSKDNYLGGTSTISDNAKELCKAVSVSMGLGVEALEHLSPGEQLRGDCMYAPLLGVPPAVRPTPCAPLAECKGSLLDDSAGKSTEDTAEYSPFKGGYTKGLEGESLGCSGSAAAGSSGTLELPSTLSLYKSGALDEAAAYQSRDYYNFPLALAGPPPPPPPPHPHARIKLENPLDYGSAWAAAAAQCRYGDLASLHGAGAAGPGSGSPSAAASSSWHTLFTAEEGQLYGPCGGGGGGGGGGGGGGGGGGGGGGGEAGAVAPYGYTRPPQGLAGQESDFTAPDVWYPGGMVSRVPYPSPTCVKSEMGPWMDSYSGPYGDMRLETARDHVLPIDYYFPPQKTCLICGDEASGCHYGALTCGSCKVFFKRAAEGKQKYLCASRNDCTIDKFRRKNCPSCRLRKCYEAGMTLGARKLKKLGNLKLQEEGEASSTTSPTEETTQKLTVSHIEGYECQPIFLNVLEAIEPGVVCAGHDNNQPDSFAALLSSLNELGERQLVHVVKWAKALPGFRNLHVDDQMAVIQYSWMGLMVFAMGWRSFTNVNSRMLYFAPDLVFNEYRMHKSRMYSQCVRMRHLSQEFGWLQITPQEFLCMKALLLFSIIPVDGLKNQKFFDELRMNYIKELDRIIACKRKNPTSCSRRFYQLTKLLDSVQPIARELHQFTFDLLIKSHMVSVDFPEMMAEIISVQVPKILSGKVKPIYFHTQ
The assay can be described thus: Antagonist activity against the Androgen Receptor (AR).

Another assay has as its target Estrogen receptor (Homo sapiens, UniProt Q92731+P03372). The assay can be described thus: Antagonist activity against the Estrogen Receptor (ER). Format: functional.
For assay [1], the target named is T2, Progesterone receptor (Rattus norvegicus) (UniProt Q63449).
T2 sequence (whole entry): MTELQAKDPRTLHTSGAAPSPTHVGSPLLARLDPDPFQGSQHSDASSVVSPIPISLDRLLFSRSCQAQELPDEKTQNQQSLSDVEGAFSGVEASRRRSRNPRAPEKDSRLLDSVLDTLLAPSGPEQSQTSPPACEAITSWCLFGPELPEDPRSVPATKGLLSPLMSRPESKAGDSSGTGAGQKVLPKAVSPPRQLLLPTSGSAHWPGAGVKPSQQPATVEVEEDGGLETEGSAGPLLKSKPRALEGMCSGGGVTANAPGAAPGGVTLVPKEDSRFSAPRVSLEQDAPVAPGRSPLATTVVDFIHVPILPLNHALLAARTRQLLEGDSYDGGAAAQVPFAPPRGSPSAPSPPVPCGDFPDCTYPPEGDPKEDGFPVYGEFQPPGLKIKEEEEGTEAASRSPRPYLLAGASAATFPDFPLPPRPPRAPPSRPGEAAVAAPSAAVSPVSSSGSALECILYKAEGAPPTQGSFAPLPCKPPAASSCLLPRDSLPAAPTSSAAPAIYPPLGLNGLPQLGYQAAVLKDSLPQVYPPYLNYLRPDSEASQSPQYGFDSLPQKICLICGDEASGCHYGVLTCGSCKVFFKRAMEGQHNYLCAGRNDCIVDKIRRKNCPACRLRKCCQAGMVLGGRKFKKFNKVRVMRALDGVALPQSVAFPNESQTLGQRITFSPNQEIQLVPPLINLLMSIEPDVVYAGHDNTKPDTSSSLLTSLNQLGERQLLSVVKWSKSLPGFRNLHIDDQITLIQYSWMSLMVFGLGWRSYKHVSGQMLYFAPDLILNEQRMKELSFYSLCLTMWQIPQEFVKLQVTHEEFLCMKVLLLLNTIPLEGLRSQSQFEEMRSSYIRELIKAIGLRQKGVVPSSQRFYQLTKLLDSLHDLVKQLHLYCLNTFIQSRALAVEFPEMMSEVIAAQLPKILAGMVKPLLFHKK
The assay can be described thus: Inhibitory activity against progesterone receptor (PR) in ovariectomized mature female rat decidualization model. Type of assay: functional. The method, boiled down: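 Ovariectomized mature rats dosed orally for 7 days, with progesterone 5.6 mg/kg SC given alongside; vehicle-only controls. Decidual response (D/C) measured 24 h after the final treatment, seven animals per point. ED50 averaged from at least duplicate determinations.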

Assay [2] has as its target T3, Progesterone receptor (Homo sapiens, UniProt P06401).
T3 sequence (P06401 whole entry): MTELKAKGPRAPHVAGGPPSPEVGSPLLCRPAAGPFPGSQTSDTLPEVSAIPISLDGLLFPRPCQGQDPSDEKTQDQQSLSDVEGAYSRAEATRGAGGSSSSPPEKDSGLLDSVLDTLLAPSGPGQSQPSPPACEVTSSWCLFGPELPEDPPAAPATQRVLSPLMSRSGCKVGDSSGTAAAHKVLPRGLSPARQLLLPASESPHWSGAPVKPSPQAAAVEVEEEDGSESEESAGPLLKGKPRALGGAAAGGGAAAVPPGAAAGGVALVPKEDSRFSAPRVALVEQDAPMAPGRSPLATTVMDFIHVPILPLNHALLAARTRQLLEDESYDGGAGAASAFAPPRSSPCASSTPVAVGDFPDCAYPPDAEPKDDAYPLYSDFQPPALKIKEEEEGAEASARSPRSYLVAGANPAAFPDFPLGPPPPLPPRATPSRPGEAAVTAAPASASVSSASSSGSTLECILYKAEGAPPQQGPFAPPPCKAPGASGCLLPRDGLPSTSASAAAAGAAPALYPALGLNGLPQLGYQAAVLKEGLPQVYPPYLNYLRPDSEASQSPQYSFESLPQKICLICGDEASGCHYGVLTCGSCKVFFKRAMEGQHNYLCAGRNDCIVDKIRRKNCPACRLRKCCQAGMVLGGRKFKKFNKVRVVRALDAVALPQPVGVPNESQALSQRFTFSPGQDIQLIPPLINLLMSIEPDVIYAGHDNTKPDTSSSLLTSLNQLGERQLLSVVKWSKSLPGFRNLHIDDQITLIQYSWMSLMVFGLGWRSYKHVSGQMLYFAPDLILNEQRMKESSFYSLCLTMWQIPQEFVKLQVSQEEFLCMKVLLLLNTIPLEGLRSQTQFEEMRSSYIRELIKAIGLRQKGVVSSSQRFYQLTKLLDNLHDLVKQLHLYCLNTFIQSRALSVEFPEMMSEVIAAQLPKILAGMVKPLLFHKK
Description: Agonist activity against progesterone receptor (PR) in an alkaline phosphatase assay in the T47D human breast carcinoma cell line. Format: functional, cell-based. The method, boiled down: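 T47D human breast carcinoma cells scored for PR agonism via alkaline phosphatase read-out; EC50 taken as the mean of at least duplicate determinations.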

Assay [3] addresses T3, Progesterone receptor. The assay can be described thus: Antagonist activity against progesterone receptor (PR) in an assay using PRE-luciferase plasmid co-transfected CV-1 cells. Type of assay: functional, cell-based. The method, boiled down: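 CV-1 cells cotransfected with hPR and PRE-luciferase plasmids, luciferase read-out; IC50 averaged from at least duplicate determinations.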

Bounds are passed on as bounds.

The term IC50 denotes the point on the concentration scale where inhibition reaches its midpoint. High values mean a need for much substance, low ones inhibition by little substance. In general, ED50 refers to the dose that gives a 50% effect, or the effect in half of the subjects. A high value points to a need for a large dose. By EC50 is commonly meant the concentration giving half of the maximal effect. A lower EC50 goes with higher potency in that assay.

Regarding `CC1(C)OC(=O)Nc2ccc(-c3ccc(F)c(Cl)c3)cc21`, the IC50 on Androgen receptor is 207 nM; against Estrogen receptor, more than 10000 nM. The ED50 in assay [1] stood at 1 mg/kg.

Regarding `CC1(C)OC(=O)Nc2ccc(-c3cc(F)cc(C#N)c3)cc21`, on Progesterone receptor [2], a half-maximal effect (EC50) was put at 90 nM. Besides, the results for the IC50 on Androgen receptor, at Estrogen receptor and at Progesterone receptor [3] were 1290 nM, more than 10000 nM and 15.9 nM, respectively. This compound registered an ED50 in assay [1] of 0.3 mg/kg.

In turn, `CC1(C)OC(=O)Nc2ccc(-c3csc(C#N)c3)cc21` came in with an EC50 on Progesterone receptor [2] of 61.1 nM. The IC50 at Androgen receptor was determined as 280 nM; at Progesterone receptor [3], 6.7 nM. In assay [1], this compound returned an ED50 of 1.7 mg/kg.

`CC1(C)OC(=O)Nc2ccc(-c3coc(C#N)c3)cc21`: the results for the IC50 against Androgen receptor and at Progesterone receptor [3] were 129 nM and 40.2 nM, respectively. The 50% effective dose (ED50) in assay [1] was 0.9 mg/kg.
